T cruzi inh: T. cruzi replication inhibition; 1.4% of 300,000 active; inhibition, % (concentration not given with the values); T. cruzi beta-gal in NIH3T3, luminescence, 90 h; AID 1885;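 active = mean inhibition across valid replicates above about 55%, limit read from the data; inconclusive = mean below that limit but half or more replicates reach it; inactive = mean below it, under half of replicates reach it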;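 also: signal also drops with host cell toxicity which is not excluded here; 0% = plate median of DMSO wells and 100% = zero luminescence signal; higher percent means less beta-gal luminescence so fewer parasites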
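Assay system: NIH/3T3 fibroblasts plus reporter T. cruzi. Amount: NIH/3T3 cells, 5,000 per well. Buffer or medium: DMEM, 2% fetal bovine serum. Doses: compound pinned at 50 nL/well, DMSO. Schedule: ≥90 h infection period, 3 h prior cell attachment. Signal: luminescent β-galactosidase signal after 60 min lysis. Read-out: parasite load inhibition, %.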
CSC inhib: cancer stem cell inhibition; inhibition, % at 7.5 µM; AID 2717; cancer stem cell-like cells viability, luminescence; 1.1% of 300,000 active; in the data active = inhibition above about 75%; inconclusive = no clear call, values can overlap the other calls; tested in HMLE shEcad cells
HIF activator: HIF pathway transcriptional activation; U2OS HRE-luciferase reporter, luminescence; normalized: DMSO 0%, desferrioxamine 100%; 0.32% of 300,000 active; activation, % at 7.5 µM (by protocol); AID 1910;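 active = mean activation of at least 10% of the iron chelator positive control signal, with at least half of replicates also reaching 10%; inconclusive = mean and replicate majority disagree about reaching 10%; inactive = mean and most replicates under 10%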
PolyA inh: inhibitors of polyadenylation in S. cerevisiae | activity score, % at 12 µM | S. cerevisiae SKY197-pL101 polyadenylation reporter, beta-gal luminescence; efflux-impaired pdr1/pdr3 knockout yeast; score 100 = 6 SD above DMSO | 0.02% of 300,000 active | AID 1875;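 active = lowest replicate activity score at least 50, where 100 means six control SD above control mean; inconclusive = lowest score under 50 but half or more replicates reach 50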;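 also: yeast exposed to compound for 9 h at 30 °C; higher score means more reporter readthrough which indicates perturbed polyadenylation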
Beta cell apopt: beta cell apoptosis inhibition | INS-1E cytokine-induced death, ATP luminescence, 48 h; percent of positive-control rescue, neutral wells zero | protection from apoptosis, % (test concentration not listed) | 0.8% of 300,000 active | AID 435005;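 active = Every replicate reaches about 75%, or at least half do and their mean reaches it too, limit read from the data; inconclusive = At least half of replicates reach the limit but their mean does not; inactive = Under half of replicates reach the limit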;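 also: 0% = cytokine-treated negative control wells and 100% = positive control rescue; higher means more ATP so stronger rescue from cytokine killing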
Calb FLC: affects C. albicans growth with fluconazole; C. albicans CaCi-2 + fluconazole, Alamar Blue growth, 48 h; 0.57% of 300,000 active; growth inhibition, % (concentration not given with the values); AID 1979;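 active = growth inhibition above about 58% in most replicates, limit read from the data, passing the limit was not always enough; inconclusive = exactly half the replicates above a set limit; inactive = most replicates below a set limit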;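 also: all wells also contain fluconazole at 8 µg/ml as a sub-toxic cotreatment; 0% = median of DMSO wells and 100% = median of geldanamycin control wells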
* marks the source's active call; other numbers are inactive results; ? = inconclusive; . = not tested or not shown. Only some compounds are listed: those with a hit (about 3.1% of all), similar ones and a draw of the others.

SMILES | T cruzi inh | CSC inhib | HIF activator | PolyA inh | Beta cell apopt | Calb FLC
Cc1cc(C)n(CC(=O)NNC(=O)COc2ccc(Br)cc2F)n1 | . | -17 | . | . | -1 | .
Cc1cc(C)n(-c2nc(SCCN(C)C)c3c4c(sc3n2)CCCC4)n1 | 41 | -6 | 0 | -22 | 30 | 79*
COc1ccc(-c2[nH]c(-c3ccc4c(c3)OCO4)nc2-c2ccccc2)cc1 | 47 | -2 | 1 | -4 | -1 | -3
CCCC1=Nc2cc(C(=O)NCCCOCC)ccc2Sc2ccccc21 | 33 | 53 | 1 | -1 | 32 | 1
COc1ccc(Nc2nc(-c3ccccc3)nc3ccccc23)c(OC)c1 | 65* | 12 | 0 | 25 | 10 | ?
C/C(=N/NC(=O)c1ccccn1)c1ccncc1 | -7 | 14 | 1 | 3 | 0 | 11
Cc1c(C)n(CCCN(C)C)c2ncnc(Nc3ccccc3)c12 | ? | -10 | 0 | 13 | 4 | -1
C#CCOCCOCCOCCNc1nc(N2CCN(C(=O)CCCCCCCCCCNC(=O)[C@H](CO)n3cc(CCCSC)nn3)CC2)nc(N2CCN(C(=O)CCCCCCCCCCNC(=O)[C@H](CCCCN)n3cc(C[C@@H](C)CC)nn3)CC2)n1 | 55* | 127* | -7 | 9 | 49 | 1
CCN(Cc1ccc(O)cc1)CC1CCCN(CCc2cccc(F)c2)C1 (stereo unspecified) | 61* | -1 | -13 | 2 | -4 | -4
Cc1ccc(S(=O)(=O)Nc2csc(C)c2C(=O)O)cc1 | -4 | -10 | 0 | 11 | -13 | 0
CS(=O)(=O)c1ccc(CNC(=O)C2(C(F)(F)F)CC(CCCO)CCCO2)cc1 (stereo unspecified) | 5 | 45 | 1 | -7 | 5 | 6
O=C(CCc1ccccc1)NNc1cc(N2CCCCC2)nc(N2CCCCC2)n1 | 57* | -2 | -2 | -7 | 2 | 26
Cn1c(=O)c([N+](=O)[O-])c(NCCc2ccccc2)c2ccccc21 | 59* | 0 | 0 | 9 | 1 | -11
COCCCN1C(=O)c2ccc(C(=O)NCCc3ccccc3)cc2C1=O | -7 | -9 | 1 | 7 | -10 | -3
COc1cccc(CNC(=O)CCCn2c(=S)[nH]c3cc4c(cc3c2=O)OCO4)c1 | 6 | 3 | 29* | -17 | 3 | 17
CCOC(=O)c1csc(NC(=O)c2ccc3c(c2)OCCO3)n1 | 2 | -9 | 2 | -12 | 5 | -2
Cc1cc(C)c2c(N)c(C(=O)c3ccc(Cl)c(Cl)c3)sc2n1 | 101* | 4 | 0 | 6 | 11 | -7
C#CCOCCOCCOCCNc1nc(N2CCN(C(=O)CCCCCCCCCCNC(=O)[C@H](CCCCN)n3cc(C[C@@H](C)CC)nn3)CC2)nc(N2CCN(C(=O)CCCCCCCCCCNC(=O)[C@H](CCCCN)n3cc(C[C@@H](C)CC)nn3)CC2)n1 | 55* | 166* | -8 | 1 | 114* | -5
CCC(C)Sc1ccc(-c2nc3ccc(C)cn3c2NCc2ccccc2)cc1OC (stereo unspecified) | 43 | -13 | -1 | -7 | 97* | 28
Cn1c(=O)n(C)c2cc(N3CCOCC3)c(NC(=O)c3cccc(Cl)c3)cc21 | -4 | -13 | 0 | -10 | 1 | -1
Cc1cc(NC(=O)c2ccccc2)n(-c2nc3ccccc3[nH]2)n1 | 12 | -7 | 24* | -2 | 9 | 20
CC(C)N1C(=O)C(Cc2nc3ccccc3c(=O)n2-c2ccccc2)c2ccccc21 (stereo unspecified) | 47 | 12 | 1 | -6 | -2 | 1
CS/C(=N\S(=O)(=O)c1ccc(N)cc1)NS(=O)(=O)c1cccs1 | -9 | -2 | 0 | 5 | 1 | -30
CCOc1ccccc1NC(=O)NCCCCc1ccccc1 | 10 | 4 | 0 | 3 | -5 | -9
CS/C(=C\[N+](=O)[O-])Nc1ccc(Cl)cc1 | -8 | -9 | 0 | 19 | 0 | 102*
SMILES | T cruzi inh | CSC inhib | HIF activator | PolyA inh | Beta cell apopt | Calb FLC
CC(C)(C)c1ccc(SCC(N)=O)cc1 | -5 | 13 | 0 | 6 | -7 | 81*
FC(F)(F)c1nc2ccccc2n2c(-c3ccc(Cl)cc3)nnc12 | 0 | . | 0 | -2 | 101* | -5
CNC(C)C(=O)NC(C(=O)N1CCCC1C(=O)NNc1ccccc1)C(C)C (stereo unspecified) | . | 98* | . | . | 5 | .
CC(C)C(NC(=O)/C=C/c1cccc([N+](=O)[O-])c1)C(C)C | -1 | -2 | 0 | -1 | 1 | -3
Cc1cc(S(=O)(=O)NCc2ccncc2)c(C)cc1Br | -13 | -3 | 0 | -4 | 75* | 7
O=C(NCCCn1ccnc1)c1ccc(S(=O)(=O)N2CCCCCC2)cc1 | -8 | 34 | 0 | 8 | 1 | 16
COc1cccc(CNC(=O)CSc2nc3ccc(C)cc3[nH]2)c1 | -11 | -1 | 0 | -9 | -7 | 1
CS(=O)(=O)Nc1cccc2[nH]ncc12 | 7 | 2 | -1 | 16 | . | 0
Cc1oc(C(C)(C)C)cc1C(=O)NCc1ccc2c(c1)OCO2 | 8 | -6 | -1 | -4 | -7 | -2
O=C(Nc1ccc(C(=O)Nc2ccccc2Cl)cc1)c1cccnc1 | . | -7 | . | . | 99* | 3
O=C(Oc1coc(CSc2nnc(NC(=O)c3cccs3)s2)cc1=O)c1ccccc1 | -9 | 86* | 0 | -1 | 0 | -7
COC(=O)c1sc(N/N=C/c2ccc(C(C)C)cc2)nc1C | 64* | 26 | -22 | -13 | -6 | 7
COC(=O)c1sc(-c2ccc(C(C)(C)C)cc2)cc1NC(=O)CSCC(=O)O | -3 | 27 | -1 | -10 | -6 | -2
Nc1nc(N2CCN(c3cccc(Cl)c3)CC2)n[nH]1 | 7 | -9 | 0 | -2 | -4 | -13
CN(C)S(=O)(=O)c1ccc(N2CCCC2)c(C(=O)NCC2COc3ccccc3O2)c1 (stereo unspecified) | 2 | -9 | 0 | -2 | . | 3
CCN(CC)CCN(C(=O)c1ccc(S(=O)(=O)N(C)C2CCCCC2)cc1)c1nc2c(C)cccc2s1 | 33 | 14 | 0 | -18 | 12 | -3
CC(OC(=O)CN1C(=O)NC2(CCCC2)C1=O)C(=O)c1ccccc1 (stereo unspecified) | -6 | -14 | 0 | 3 | -2 | -6
Cc1cc(C)nc(OC(=O)c2ccc(Cl)cc2Cl)n1 | -16 | -10 | 1 | 3 | 85* | -4
CN1CCN(CC2(O)CCN(S(=O)(=O)c3ccc(Cl)cc3)CC2)CC1 | 72* | -5 | 0 | 15 | 0 | 15
Cc1oc(-c2cccs2)nc1CN1CCN(Cc2ccc(F)c(F)c2)C(CCO)C1 (stereo unspecified) | 12 | 9 | 0 | 15 | 1 | 84*
O=C(Nc1ccc(F)cc1)NC1CCN(Cc2ccccc2)CC1 | 60* | -8 | 0 | 6 | 0 | -2
NC(=O)C1CCCN(CC(O)COCc2ccc(Cl)cc2)C1 (stereo unspecified) | 9 | -5 | 0 | -20 | -2 | -1

Compound activity (PubChem BioAssay)
